Data from ChEMBL document CHEMBL1135742, “Modification of the structure of a metallopeptide: synthesis and biological evaluation of (111)In-labeled DOTA-conjugated rhenium-cyclized alpha-MSH analogues” (J Med Chem, 2002).

Tests used:
Type in all cases: functional, organism-based
Mus musculus [1] = organism: Mus musculus; assay: Uptake of [111In]-labeled compound in lung at 2 hr pi in the presence of […]
Method in brief: (§1)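 C57 BL/6 female mice, 7–8 weeks old, inoculated s.c. in right flank with 1×10^6 B16/F1 melanoma cells. Used 9–10 days later at tumor weight ~500 mg. […] HPLC-purified 111In-DOTA peptide (neutral pH) given via tail vein, with or without […]. Killed 2 h pi. Tissues weighed and gamma-counted. Uptake expressed as % ID/g.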

Mus musculus [2] = organism: Mus musculus; assay: Uptake of [111In]-labeled compound in lung at 2 hr pi in the absence of […]; method in brief: as §1
Mus musculus [3] = organism: Mus musculus; assay: Uptake of [111In]-labeled compound in kidney at 2 hr pi in the presence of […]; method in brief: as §1
Mus musculus [4] = organism: Mus musculus; assay: Uptake of [111In]-labeled compound in muscle at 2 h pi in the presence of […]; conditions: Muscle tissue; method in brief: as §1
Mus musculus [5] = organism: Mus musculus; assay: Uptake of [111In]-labeled compound in spleen at 2 hr pi in the absence of 10 mg NDP; method in brief: as §1
Mus musculus [6] = organism: Mus musculus; assay: Uptake of [111In]-labeled compound in muscle at 2 hr pi in the absence of […]; conditions: Muscle tissue; method in brief: as §1
Mus musculus [7] = organism: Mus musculus; assay: Uptake of [111In]-labeled compound in pancreas at 2 hr pi in the presence of 10 mg NDP; method in brief: as §1
Mus musculus [8] = organism: Mus musculus; assay: Uptake of [111In]-labeled compound in spleen at 2 hr pi in the presence of 10 mg NDP; method in brief: as §1

## DOTA-ReCCEHdFRWCRPV-NH2
Mus musculus [1]
  ID/g: 0.44%
Mus musculus [2]
  ID/g: 0.3%
Mus musculus [3]
  ID/g: 11.2%
Mus musculus [4]
  ID/g: 0.18%
Mus musculus [5]
  ID/g: 0.27%
Mus musculus [6]
  ID/g: 0.03%
Mus musculus [7]
  ID/g: 0.11%
Mus musculus [8]
  ID/g: 0.47%
